Source: paper PMC11931292 (Drug Design, Development and Therapy, 2025)

Key:
[1] = In vitro drug release; format: physicochemical; details: within 9 hours
[2] = tested on: BCG within RAW264.7; test: Intracellular inhibition, CFU assay in infected RAW264.7 cells; format: cell-based; details: 0.047 μg/mL drug, 72 hours, BCG MOI 1
Method in brief: (§1)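 RAW264.7 macrophages were seeded at 1×10⁶ cells/well in 12-well plates and infected at MOI 1, for 24 h with BCG or 4 h with H37Rv. Cells were exposed to 0.047 μg/mL free drug or nanoparticles with equivalent drug for 72 h, washed three times with PBS, and lysed 10 min in PBS with 0.03% SDS. Lysates were serially diluted in 7H9, plated on 7H11, and CFU counted after 21 days at 37°C (three replicates).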

[3] = tested on: H37Rv within RAW264.7; test: as above; format: cell-based, Mycobacterium tuberculosis; details: 0.047 μg/mL drug, 72 hours, H37Rv MOI 1
Method in brief: as §1

[4] = Pharmacokinetics study, single intravenous injection; format: in vivo, Sprague-Dawley (SD) rats; details: SD rats, single i.v. 10 mg/kg
Method in brief: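 Male SD rats (180–220 g) were randomised to free drug or one of two nanoparticle formulations and anaesthetised with i.p. 2% sodium pentobarbital (3mg/100g). Each got a single i.v. dose of 10 mg/kg drug-equivalent. Blood was drawn by orbital bleeding at set times. Plasma was deproteinised with acetonitrile and centrifuged, and the supernatant was assayed by HPLC (C18, 30°C, 335 nm). Cmax, Tmax, t1/2, MRT and AUC0–∞ were derived.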

[5] = Organ toxicity: H&E histology and serum biochemistry; format: in vivo, SD rats; details: fourth day after injection
Method in brief: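 On day 4 after injection, animals were euthanised. Heart, kidneys, liver, lungs and spleen were excised, rinsed in saline to remove blood, fixed in 4% paraformaldehyde for 72 h, and stained with hematoxylin and eosin.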

CO[C@H]1/C=C/O[C@@]2(C)Oc3c(C)c(O)c4c(O)c(c(/C=N/N5CCN(C6CCCC6)CC5)c(O)c4c3C2=O)NC(=O)/C(C)=C\C=C\[C@H](C)[C@H](O)[C@@H](C)[C@@H](O)[C@@H](C)[C@H](OC(C)=O)[C@@H]1C [RPT, Rifapentine]
Cumulative release (initial burst release) [1]: approximately 90.73% | Intracellular antibacterial activity (CFU) [2]: exhibited inhibitory effects | Intracellular antibacterial activity (CFU) [3]: exhibited inhibitory effects | Time the drug persisted in the system [4]: 2 days | H&E histology of heart, spleen, liver, lungs and kidneys [5]: no discernible abnormalities
